# Screens as filed in PubChem.
# This is a sample that favours compounds with a hit; in the whole collection about 1.6% have one here.
# TPT1 inhibitor: inhibitors of Candida albicans tRNA 2'-phosphotransferase TPT1; recombinant caTPT1, FP RNA substrate dephosphorylation; inhibition, % at 5 µM; 300,000 tested, 0.81% active; AID 1962;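 active means inhibition above the mean of all tested compounds plus 3 SD, set per screening campaign, cut at about 24% in these data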;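 further: plate controls were DMSO alone for no effect and ferristatin control at 100 nM for full effect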
# PKA-R1A activ: PKA-R1A complex activation. P00514+P68181. PKA-R1A dissociation, Cy5-IP20 fluorescence polarization; scaled: DMSO 0%, 113 µM cGMP 100%. activation, % at 11.4 µM. 340,000 tested, 0.083% active. AID 504707;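 active means percent activation above the mean of all tested compounds plus 3 SD, cut at about 19% in these data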;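 further: higher means more PKAc released from R1A so a rise in polarization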
# CSN deneddyl inh: CSN deneddylation inhibition; Q92905; Purified CSN, SCF-Nedd8-OG deneddylation, fluorescence polarization; inhibition, % at 12.5 µM; 360,000 tested, 0.38% active; AID 651999;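 active means pattern-corrected inhibition above about 35%, with an unprinted fluorescence ratio check between 0.5 and 1.5, limit read from the data, passing the limit was not always enough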;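 further: 0% = enzyme with substrate and 100% = substrate without enzyme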
# Target sequence (Q92905 whole entry, looked up, one chain of several): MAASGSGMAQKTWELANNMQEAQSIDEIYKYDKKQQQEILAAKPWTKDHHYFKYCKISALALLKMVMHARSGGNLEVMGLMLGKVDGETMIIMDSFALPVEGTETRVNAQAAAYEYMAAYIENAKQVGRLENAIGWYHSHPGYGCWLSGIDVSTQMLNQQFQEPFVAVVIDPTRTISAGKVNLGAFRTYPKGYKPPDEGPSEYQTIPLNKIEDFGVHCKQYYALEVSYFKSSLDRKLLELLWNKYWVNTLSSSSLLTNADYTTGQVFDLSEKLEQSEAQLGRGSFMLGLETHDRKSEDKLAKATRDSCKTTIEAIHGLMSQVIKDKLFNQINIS
#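 Assay system: purified human Csn5 enzyme expressed in HEK293T cells; measure: % inhibition; also added: SCFSkp2-Nedd8OG substrate at 10 nM final; technique: fluorescence polarization; times: reaction 90 min, room temperature; medium: Tris buffer pH 7.5, NaCl, DTT, Tween-20, trehalose, ovalbumin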
# HNF4A DNA FP: change in binding of human HNF4 alpha to DNA | 360,000 tested, 0.3% active | AID 1224865 | P41235 | activity change, % at 10 µM | HNF4a-FITC DNA binding, fluorescence polarization, 1 h; in the data active means activity change above about 30%, passing the limit was not always enough
# PKA-R2B activ: activators of human PKA-R2B complex | PKA-R2B holoenzyme dissociation, Cy5-IP20 fluorescence polarization; R2B truncated from residue 108, S112A mutant; 0% DMSO only, 100% 113 µM cGMP | P22694+P31323 | activation, % at 11.4 µM | 340,000 tested, 0.079% active | AID 504700;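 active means activation above a cutoff set at the mean over all compounds plus 3 SD, cut at about 18% in these data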;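 further: higher means more holoenzyme dissociation and a rise in polarization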
# Rpn11 block: inhibitors of human proteasome Rpn11; O00487; human 26S proteasome, Ub4-pepOG fluorescence polarization; 20S core pre-blocked with epoxomicin; calls only at 20 µM; 360,000 tested, 0.59% active;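 active means inhibition at 20 µM, scaled to each plate's controls, above about 33%, limit read from the data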
# Target sequence (O00487 whole entry, looked up): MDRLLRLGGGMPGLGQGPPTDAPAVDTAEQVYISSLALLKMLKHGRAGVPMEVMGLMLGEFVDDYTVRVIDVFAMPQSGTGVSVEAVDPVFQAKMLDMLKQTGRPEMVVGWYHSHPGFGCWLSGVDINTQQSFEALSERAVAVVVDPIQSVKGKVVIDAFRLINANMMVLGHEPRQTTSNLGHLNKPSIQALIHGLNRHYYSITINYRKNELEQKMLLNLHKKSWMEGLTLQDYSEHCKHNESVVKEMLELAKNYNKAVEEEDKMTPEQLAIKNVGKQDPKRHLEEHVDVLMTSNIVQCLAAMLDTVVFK
# Rpn11 confirm: Rpn11 inhibition confirmation, single concentration. shares compounds with Rpn11 block. purified human 26S proteasome, Ub4-pepOG fluorescence polarization; proteasome pretreated with epoxomicin. inhibition, % at 20 µM. 1,900 tested, 29% active
# MMP-2 counter-1: blocks human MMP-2, flagging nonselective RPN11 hits. shares compounds with Rpn11 block. recombinant MMP-2, FRET peptide cleavage fluorescence. inhibition, % at 20 µM. 1,900 tested, 4% active. AID 602330;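 further: human MMP-2 activated beforehand with APMA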
# Thrombin inh: counter-screen for RPN11 inhibitors: inhibition of bovine thrombin. inhibition, % at 20 µM. 1,900 tested, 13% active. shares compounds with Rpn11 block. bovine thrombin cleavage of Ub4-pepOG, fluorescence polarization;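 active means mean inhibition at least 40% at 20 µM, or signal 3 deviations below plate average, so some actives read negative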;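 further: plate controls were thrombin with DMSO for no effect and buffer wells lacking thrombin for full effect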
# CSN deneddyl val: Csn5 (human) deneddylation inhibition, single-concentration validation. AID 720654. Csn5 deneddylation of SCF-Nedd8OG, fluorescence polarization, 90 min. 540 tested, 62% active. shares compounds with CSN deneddyl inh. inhibition, % at 16.6 µM; in the data active means inhibition above about 50%;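 further: 0% = DMSO with enzyme and 100% = no enzyme wells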
# MMP-2 counter-2: counter-screen for CSN deneddylation inhibitors: human MMP-2 inhibition; shares compounds with CSN deneddyl inh; recombinant MMP-2, FRET substrate fluorescence, 60 min; inhibition, % at 16.6 µM; 540 tested, 33% active;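 active means corrected plate-normalized z-score of 5 or more, or -5 or less, or inhibition of 15% or more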;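 further: plate controls were DMSO wells with enzyme for no effect and buffer wells lacking MMP-2 for full effect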
# Thrombin counter: counter-screen for CSN deneddylation inhibitors: bovine thrombin inhibition | AID 720656 | bovine thrombin cleavage of Ub4-pepOG, fluorescence polarization | 540 tested, 49% active | inhibition, % at 16.6 µM | shares compounds with CSN deneddyl inh;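 active means inhibition at or above a set limit, with a fluorescence interference ratio between 0.5 and a set maximum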
# * hit, by the source's call; i = inactive; / = no result given; + = active, no number. Unless noted, no stated cut-off is given here; in the data, active means inhibition above about 40%; inactive means the rest.
SMILES,TPT1 inhibitor,PKA-R1A activ,CSN deneddyl inh,HNF4A DNA FP,PKA-R2B activ,Rpn11 block,Rpn11 confirm,MMP-2 counter-1,Thrombin inh,MMP-2 counter-2,Thrombin counter,others
CC[n+]1ccccc1/C=C/c1ccc(N(C)C)cc1,/,0,38*,50*,3,+,84*,-92,88*,-73*,46*,CSN deneddyl val=65*
COc1ccc2nc(C)cc(N/N=C/c3ccc(F)cc3)c2c1,1,-9,45*,-3,-3,+,4,-27,-41,16*,-10,CSN deneddyl val=92*
O=C1NC(=Nc2ccccc2)S/C1=C\c1cccn1-c1ccccc1,1,-3,3,4,4,i,/,/,/,/,/,
CC1(C)CC(=O)C(N=Nc2ccc(F)cc2)=C(O)C1,-1,8,2,0,3,i,/,/,/,/,/,
Cc1ccc(C(=O)N2CCC3(CC2)NCCc2[nH]cnc23)cc1C,3,-5,-1,3,-3,i,/,/,/,/,/,
COc1ccc2c(C)cc(SCC(=O)Nc3nsc(-c4ccc(C)cc4)n3)nc2c1,-3,-4,7,-2,7,i,/,/,/,/,/,
COc1cc(/C=C2\SC(=S)N(Nc3ccccc3)C2=O)ccc1O,24,7,46*,37*,7,+,72*,6,101*,-1,56*,CSN deneddyl val=85*
O=C1N(Cc2cccc(Cl)c2)C[C@@H]2C[C@@H](c3cccc4cccnc34)N3CCC[C@@]123,8,2,16,3,4,+,4,-30,6,/,/,
O=C(CCCN1C(=O)/C(=C/c2ccco2)SC1=S)Nc1ccccc1C(=O)O,3,7,39*,-56,2,+,4,38,-1,25*,32*,CSN deneddyl val=83*
COCCCn1c(=O)/c(=C\c2ccccc2OC(F)F)s/c1=C(/C#N)C(N)=O,3,5,22,-4,-6,+,13,-11,3,/,/,
CCc1ccc(N2C(=O)CC(N(CC3CCCO3)C(=O)/C=C/C(=O)O)C2=O)cc1 (stereo unspecified),-3,8,-5,-13,-13,i,/,/,/,/,/,
COc1ccc(NC(=O)c2ccc(S(=O)(=O)N3CCCC3)cc2)cc1OC,/,-4,-6,4,-5,i,/,/,/,/,/,
CCS(=O)(=O)N1N=C(c2cccc(NS(C)(=O)=O)c2)CC1c1ccccc1 (stereo unspecified),15,1,125,181,-3,/,/,/,/,/,/,
COC(=O)c1ccc(/C=N/OCC(=O)NCCc2ccc(OC)c(OC)c2)cc1,-2,10,-14,2,1,+,2,-6,-13,/,/,
[O-][n+]1cccc2c(Br)cc(Br)c(O)c21,1,-2,5,-3,-1,+,-20,-8,-7,/,/,
O=C(O)CCCCCN1C(=O)/C(=C/c2cn(-c3ccccc3)nc2-c2cccs2)SC1=S,/,-18,92*,-4,-4,+,84*,-18,48*,-6,22*,CSN deneddyl val=82*
COc1ccc(-n2nc3c(N4CCC(C(=O)N5CCCCCC5)CC4)nnc(C)c3c2C)cc1,8,-18,11,12,-20,+,-2,-16,-8,/,/,
CCN(CC)c1nc2ccccc2nc1C(C#N)C(=O)NCCCOC (stereo unspecified),13,-17,-4,7,-10,i,/,/,/,/,/,
Cc1ccccc1CCN(C(=O)Cn1nnc2ccccc21)C(C(=O)NCC1CCCO1)c1nc2ccccc2n1C (stereo unspecified),1,-9,5,-4,-10,i,/,/,/,/,/,
CC(=O)c1cccc(NC(=O)COC(=O)c2ccc3c(c2)OCO3)c1,/,-2,-2,-3,1,i,/,/,/,/,/,
Cc1cc(C)c2nc(N3C(=O)C(O)=C(C(=O)c4ccco4)C3c3ccco3)sc2c1 (stereo unspecified),5,-19,35*,-15,-5,+,34,10,37,10,-6,
CCOC(=O)C1=C(C)N=c2s/c(=C\c3ccc(OCC(=O)O)cc3)c(=O)n2C1c1ccccc1 (stereo unspecified),6,-4,-2,0,5,i,/,/,/,/,/,
COC(=O)c1cc2c(=O)c3ccccc3oc2nc1/C=C/N(C)C,/,-2,77*,110,-6,+,30,-39,10,-2,28*,CSN deneddyl val=95*
COc1ccc(Br)cc1/C=c1\sc2nc(-c3ccco3)nn2c1=O,23,3,41*,-28,15,+,17,2,10,5,4,CSN deneddyl val=70*
CCOc1cc(/C=C2\SC(=O)N=C2N)ccc1O,15,7,14,12,-10,+,22,2,1,/,/,
Cc1nc(S/C(=C\c2ccc(-c3ccc(C(=O)O)c(Cl)c3)o2)C(=O)O)n[nH]1,/,5,73*,-39,12,+,197*,22,24,19*,12,
Cc1cc(N2CCN(c3ccc([N+](=O)[O-])c4cccnc34)CC2)c2ccccc2n1,4,0,59*,138,1,+,48*,-64,-18,-7,-1,CSN deneddyl val=105*
COc1cccc(OC)c1C(=O)NC(=S)Nc1ccc2c(c1)Cc1ccccc1-2,0,0,4,-2,-7,+,-7,36,-9,/,/,
CCOC(=O)c1cc(-c2cccs2)nc2onc(C)c12,2,7,4,-3,7,i,/,/,/,/,/,
COC(=O)c1ccc(COc2ccc(/C=C(\C#N)c3nc4ccccc4[nH]3)cc2OC)o1,3,-4,57*,26,-3,+,127*,-150,90*,-5,41*,CSN deneddyl val=-68
